Laboratory results from paper PMC10786304 (Proceedings of the National Academy of Sciences of the …, 2024).
≈ marks a conversion by molar mass, not a printed value.

Columns and labels:
[1] = system: M. abscessus ATCC 19977 ∆3508c ∆2780c; test: MIC, double deletion mutant ∆whiB7 ∆tetV; assay type: cell-based, Mycobacterium abscessus; conditions: ∆tetV MIC divided by ∆whiB7 ∆tetV MIC
[2] = system: M. abscessus ATCC 19977 ∆3508c (∆whiB7); test: MIC, isogenic deletion mutant ∆whiB7; assay type: cell-based, Mycobacterium abscessus; conditions: versus wild type
Mab ATCC 19977 = test: Whole-cell accumulation assay; assay type: cell-based, Mycobacterium abscessus; conditions: 100 µM compound, 30 min; mean ± SD
Method in brief: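 Mab grown in MHB2 + 0.05% tyloxapol (37 °C, shaking) to OD600 0.5–0.6 was washed in PBS with 0.05% Tween-80 and 5% glucose. The concentrated suspension was incubated with 100 µM compound (1% DMSO) for 30 min at 37 °C, then washed three times; an aliquot was taken for CFU. Pellets were lysed and filtered supernatant quantified by LC-MS/MS. A = C×V/CFU, normalized to 10^10 CFU. Biological triplicate, mean and SD; ANOVA with Dunnett versus SPC.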

M. abscessus ATCC 19977 = test: microbe, parasite or virus in culture; assay type: cell-based, Mycobacterium abscessus; conditions: Mycobacteroides abscessus, ATCC19977, 120 h, read-out: MIC M. abs
[3] = system: M. abscessus ATCC 19977 ∆2780c (∆tetV); test: MIC, isogenic deletion mutant ∆tetV; assay type: cell-based, Mycobacterium abscessus; conditions: for WT/∆2780c ratio: WT MIC divided by ∆tetV MIC
[4] = system: M. abscessus ATCC 19977 ∆2780c (∆tetV); conditions: ref [7], [17]; cited from earlier work
[5] = system: purified M. smegmatis ATCC 19420 ribosomes; test: Mycobacterial cell-free translation inhibition assay; assay type: biochemical, Mycobacterium smegmatis; conditions: read-out: IC50 M. smg ribo
[6] = system: 2593-resistant spontaneous Mab mutants (Mab ATCC 19977); test: Selection and MIC testing of 2593-resistant spontaneous Mab mutants; assay type: cell-based, Mycobacterium abscessus; conditions: cross-resistance test

Compound | ∆2780c/∆3508c ∆2780c ratio [1] | increase in susceptibility against the ΔwhiB7 strain [2] | whole-cell accumulation (Mab ATCC 19977) [nM/10^10 CFU] | MIC (M. abscessus ATCC 19977) [µg/mL] | WT/∆2780c ratio [3] | increase in susceptibility in the ΔtetV strain ([3]; versus wild type) [fold] | increase in SPC susceptibility of Mab Δ2780c deletion mutants [4] [fold] | IC50 [5] [nM] | susceptibility of 2593-resistant mutants [6]
CN[C@@H]1[C@H](O)[C@H](NC)[C@H]2O[C@@]3(O)C(=O)C[C@@H](C)O[C@H]3O[C@@H]2[C@H]1O [SPC, spectinomycin] | 1 | eightfold | 38.2 ± 9.0 | 256 (≈ 770 µM) | 64 | 64 | > 100 | 800 ± 210 | –
NCC[C@H](O)C(=O)N[C@@H]1C[C@H](N)[C@@H](O[C@H]2O[C@H](CN)[C@@H](O)[C@H](O)[C@H]2O)[C@H](O)[C@H]1O[C@H]1O[C@H](CO)[C@@H](O)[C@H](N)[C@H]1O [AMK, amikacin] | 8 | – | – | – | 1 | – | – | – | remained susceptible
